Hits are enriched below; roughly 2.8% of the tested compounds scored in any of these assays.
Yeast growth inh: yeast BB579 growth reduction in restrictive medium. S. cerevisiae BB579 growth, OD615, 48 h. inhibition, % at 10 µM. actives 0.51% (n = 140,000). AID 804;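 active = inhibition above a set limit, 3 SD over the mean compound inhibition, cut at about 44% in these data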
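System: DeaD yeast strain BB579; buffer or medium: CSMM-D dextrose restrictive medium; technique: OD at 615 nm; schedule: 4 h cell preincubation, 48 h compound exposure, 30 °C humidified; doses: single 10 µM dose; controls: amphotericin B 10 µg/mL, positive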
TNAP act hiacc: TNAP (human) activation, high acceptor | P05186 | purified TNAP, CDP-star luminescence, 1 M DEA, 30 min; hits give high values; 0 = EDTA background, 1 = DMSO-only activity | activation factor at 20 µM | 200,000 tested, under 10 active;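 active = activation factor at least 2 at 20 µM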
Target sequence (P05186 whole entry, looked up): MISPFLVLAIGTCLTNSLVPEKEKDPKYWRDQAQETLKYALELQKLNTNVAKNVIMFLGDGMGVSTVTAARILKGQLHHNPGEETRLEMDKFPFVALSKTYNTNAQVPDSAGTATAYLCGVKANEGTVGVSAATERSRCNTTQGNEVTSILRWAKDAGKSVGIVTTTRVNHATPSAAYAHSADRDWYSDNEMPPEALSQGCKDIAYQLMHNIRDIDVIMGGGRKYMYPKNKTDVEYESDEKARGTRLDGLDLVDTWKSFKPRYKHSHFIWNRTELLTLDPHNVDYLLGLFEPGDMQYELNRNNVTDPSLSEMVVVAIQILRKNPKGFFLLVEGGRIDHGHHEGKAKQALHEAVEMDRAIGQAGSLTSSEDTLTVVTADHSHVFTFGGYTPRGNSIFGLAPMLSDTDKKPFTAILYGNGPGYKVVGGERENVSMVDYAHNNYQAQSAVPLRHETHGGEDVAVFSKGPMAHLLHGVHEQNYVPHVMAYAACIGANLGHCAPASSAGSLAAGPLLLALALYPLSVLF
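Measured by: Luminescent substrate turnover signal | Test system: Human TNAP | Input: TNAP 1/800 final | Dosing: 20 µM single point | Schedule: 30 min, room temperature | Controls: EDTA wells as negative control, DMSO wells as positive control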
Yeast lifespan up: extends the lifespan of yeast. S. cerevisiae growth with nicotinamide, OD615; deaD strain in restrictive glucose medium. inhibition of the nicotinamide effect, % at 10 µM. actives 0.68% (n = 130,000). AID 775;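 active = inhibition above a set limit, placed 3 SD over the median of all compounds, cut at about 26% in these data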;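 note: 0% = nicotinamide-treated wells and 100% = cells grown without nicotinamide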
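Material: Modified budding yeast, DeaD strain | Medium: Restrictive glucose medium | Probe or stimulus: 1.5 mM nicotinamide | Dosing: Single dose 10 µM compound, 0.25% DMSO | Times: 48 h at 30 °C | Technique: OD615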
RAM inhibit: blocks the yeast RAM network | actives 1.8% (n = 190,000) | AID 868 | S. cerevisiae dse1pr::URA3 reporter, 5-FOA growth OD615, 2 d; analog-sensitive cbk1-as2 kinase mutant strain | inhibition, % at 50 µM;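 active = inhibition above a set limit, 3 SD over mean compound inhibition, cut at about 8.4% in these data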;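 note: 0% = DMSO-only wells with no growth and 100% = 10 µM 1-NA-PP1 full growth; inhibition rescues growth on 5-FOA so higher OD means more RAM inhibition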
TNAP inh noacc: inhibitors of human TNAP without phosphate acceptor; P05186; purified TNAP, CDP-star luminescence, 30 min; inhibition, % at 20 µM; actives 0.26% (n = 200,000); AID 1012;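 active = tissue-nonspecific alkaline phosphatase inhibition above about 50% at 20 µM in the single-dose screen, limit read from the data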;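 note: 0% = DMSO negative control and 100% = EDTA positive control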
TNAP inh hi DEA: blocks human TNAP under high phosphate acceptor concentration; AID 1135; purified TNAP, CDP-star luminescence, 1 M DEA; actives 0.03% (n = 200,000); inhibition, % at 20 µM; P05186;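 active = over 50% inhibition of tissue-nonspecific alkaline phosphatase at 20 µM in the single-dose screen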;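 note: plate controls were DMSO wells for no effect and EDTA-quenched wells as full inhibition for full effect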
RAM efflux-def: RAM network inhibitors in efflux-deficient yeast; 1,200 tested, under 10 active; shares compounds with RAM inhibit; max inhibition, %; S. cerevisiae efflux-deficient reporter strain, 5-FOA growth OD615, 2 days; AID 1305; call rule not given here;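 note: plate controls were vehicle for no effect and reference inhibitor for full effect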
Numbers without * were called inactive; . = not tested or not shown.

SMILES	Yeast growth inh	TNAP act hiacc	Yeast lifespan up	RAM inhibit	TNAP inh noacc	TNAP inh hi DEA	RAM efflux-def
CCCCOc1cccc(C(=O)NC(=S)Nc2cccc(C(F)(F)F)c2)c1	-50	1	4	13*	-19	4	3
COc1cc(-c2cc(N3C(=O)Nc4ccccc4N3O)n[nH]2)cc(OC)c1OC	-46	1	4	2	-20	0	.
O=C(CCOc1ccccc1)Nc1cccc(S(=O)(=O)Nc2ccccc2Cl)c1	-5	1	6	18*	-10	2	2
O=C(c1cnc(-c2ccccc2)s1)c1ccc(Cl)cc1Cl	-60	1	-13	13*	0	-3	2
O=C(CCC(=O)OCCCC(F)(F)C(F)(F)F)Nc1ccc(Cl)cc1Cl	-58	1	-3	29*	-12	1	3
COc1cc(OC)c(S(=O)(=O)Nc2ccccc2N2CCOCC2)cc1NC(C)=O	.	1	.	-1	-6	-4	.
COC(=O)Nc1ccc(S(=O)(=O)N2CCC(C(=O)NC3CCCCC3)CC2)cc1	.	1	.	3	-6	0	.
CCC(C)COC(=O)C(C#N)c1nc2ccccc2nc1N1CCCCC1 (stereo unspecified)	-39	0.9	1	18*	12	6	4
O=c1c(/C=N/O)coc2ccc3ccccc3c12	10	1	-12	23*	-9	-5	1
COc1ccccc1-c1noc(CCC(=O)Nc2cccc(C(F)(F)F)c2)n1	-42	1	-8	23*	-2	4	1
CCOC(=O)c1[nH]cnc1N=Nc1c(O)ccc2ccccc12	-45	0.6	-1	15*	-3	40	6
COc1nc(-c2ccccc2)ccc1-c1noc(COc2ccccc2)n1	-13	1	-5	13*	-8	-3	4
CCCCN(C)C(=O)C1CCC(=O)N(c2cc(OC)c(OC)c(OC)c2)C1c1ccc(OC)cc1 (stereo unspecified)	-19	1	-2	1	-6	-5	.
Cc1ccc(N/C=C/C(=O)c2cccs2)cc1	.	1	.	2	-10	2	.
Cc1ccc(-c2noc(CSc3nnc(CCc4ccccc4)n3-c3ccccc3)n2)cc1	-25	1.1	8	14*	-10	-6	2
CC(C)CSC1=NSC2=NC(=O)/C(=C\c3cccs3)C(=N)N12	-45	0.9	12	6	8	6	.
C/C(=N\OC(=O)c1ccc(F)cc1)c1sc(-c2ccccc2)nc1C	-21	1	-5	6	-5	-2	.
CCN1C(=O)c2cccc3c(Cl)ccc(c23)C1=O	.	1	.	2	-6	-4	.
COc1ccc(C(Cl)=C(c2ccc(OC)cc2)c2ccc(OC)cc2)cc1	-38	1	10	13*	-11	-4	6
N#CCCCSc1nnc(-c2ccc(Cl)cc2)n1-c1ccccc1	-37	1	8	15*	-9	-4	1
CCCSc1nc(SCC(=O)NCc2ccccc2)c2c3c(sc2n1)COC(C)(CC)C3 (stereo unspecified)	-8	1.1	-11	12*	-16	-8	2
Cc1ccc(N(CCC(=O)NC(C)(C)C)S(=O)(=O)c2ccc(C)cc2)cc1	.	1	.	1	-8	-1	.
COc1ccc(C(=O)NCC(=O)NCC(=O)OCc2ccc(Br)cc2)cc1	.	1	.	0	-10	-3	.
O=C(c1ccc(Cl)cc1)N1CCCCC(Cl)C1=O (stereo unspecified)	.	1	.	3	-4	-2	.
CC(NC(=O)Cc1cccs1)C(c1cccs1)N1CCN(c2ccccc2F)CC1 (stereo unspecified)	-18	1	-2	0	-4	-2	.
SMILES	Yeast growth inh	TNAP act hiacc	Yeast lifespan up	RAM inhibit	TNAP inh noacc	TNAP inh hi DEA	RAM efflux-def
COc1ccc(-c2nc(NC(=O)c3n[nH]c(=O)c4ccccc34)sc2C)cc1	-30	1.1	-4	1	-48	-8	.
CCOc1ccccc1CNC(=O)C1CCN(C(=O)c2sccc2-n2cccc2)CC1	-59	1.1	-12	7	3	-9	.
O=S(=O)(Nc1ccc(N=Nc2ccc(O)c3ccccc23)cc1)c1ccccc1	-42	0.5	2	13*	53*	49	3
CCN(CC)S(=O)(=O)c1cccc(-c2nnc(SCCCC(=O)c3ccccc3)o2)c1	-30	1	3	12*	-3	2	3
CCOC(=O)c1oc2ccc(Br)cc2c1CSc1nnc(C)s1	-52	1.1	-1	17*	-8	-5	2
O=C(COC(=O)c1cc(-c2ccc(Cl)s2)nc2ccccc12)NCc1ccco1	-28	1	1	12*	0	3	4
Cc1ccc(C(C)C)c(OCC(=O)OCc2c(C)noc2C)c1	-14	1.1	-3	23*	-6	-12	1
COc1ccc(C(=O)/C=C\c2ccc(NC(=O)c3cccs3)cc2)cc1	-28	1	-22	7	-11	-4	.
Cc1ccc(Oc2ccc(NC(=O)CCC(=O)OCC(=O)c3cccs3)cc2)cc1C	-46	1	-5	13*	-3	-1	3
O=C(COc1cccc(F)c1)N1c2ccccc2Sc2ccccc21	-73	1	6	15*	-10	-5	4
COC(=O)c1ccc(Cl)c(NC(=O)c2ccc(-c3ccccc3)cc2)c1	-40	1	-4	-1	-8	-3	.
COc1ccc(CN/C(C)=C(/C#N)C(N)=O)cc1OC	-43	1	13	0	-5	-1	.
O=C(NCc1ccc(F)cc1)C(=O)Nc1nc(C23CC4CC(CC(C4)C2)C3)cs1	-9	1	-3	1	-8	-1	.
COC(=O)CCSc1cc([N+](=O)[O-])cc2c1c(C1OCCO1)nn2-c1ccccc1	-45	1	12	14*	-31	3	2
c1ccc(CSc2nnc(Cc3ccccc3)o2)cc1	.	1	.	1	-6	-3	.
CON/C=C(\C=Nc1ccc(C(F)(F)F)cc1)c1ncc(C(F)(F)F)cc1Cl	-37	1	12	13*	-5	0	2

Screening results (PubChem)
